Measurements gathered from unrelated publications.
Compare with care: the assays were run in different laboratories.
Target: Mitogen-activated protein kinase kinase kinase kinase 3 (MAP4K3, Homo sapiens, UniProt Q8IVH8)
Residues used in one study (Q8IVH8 1-894): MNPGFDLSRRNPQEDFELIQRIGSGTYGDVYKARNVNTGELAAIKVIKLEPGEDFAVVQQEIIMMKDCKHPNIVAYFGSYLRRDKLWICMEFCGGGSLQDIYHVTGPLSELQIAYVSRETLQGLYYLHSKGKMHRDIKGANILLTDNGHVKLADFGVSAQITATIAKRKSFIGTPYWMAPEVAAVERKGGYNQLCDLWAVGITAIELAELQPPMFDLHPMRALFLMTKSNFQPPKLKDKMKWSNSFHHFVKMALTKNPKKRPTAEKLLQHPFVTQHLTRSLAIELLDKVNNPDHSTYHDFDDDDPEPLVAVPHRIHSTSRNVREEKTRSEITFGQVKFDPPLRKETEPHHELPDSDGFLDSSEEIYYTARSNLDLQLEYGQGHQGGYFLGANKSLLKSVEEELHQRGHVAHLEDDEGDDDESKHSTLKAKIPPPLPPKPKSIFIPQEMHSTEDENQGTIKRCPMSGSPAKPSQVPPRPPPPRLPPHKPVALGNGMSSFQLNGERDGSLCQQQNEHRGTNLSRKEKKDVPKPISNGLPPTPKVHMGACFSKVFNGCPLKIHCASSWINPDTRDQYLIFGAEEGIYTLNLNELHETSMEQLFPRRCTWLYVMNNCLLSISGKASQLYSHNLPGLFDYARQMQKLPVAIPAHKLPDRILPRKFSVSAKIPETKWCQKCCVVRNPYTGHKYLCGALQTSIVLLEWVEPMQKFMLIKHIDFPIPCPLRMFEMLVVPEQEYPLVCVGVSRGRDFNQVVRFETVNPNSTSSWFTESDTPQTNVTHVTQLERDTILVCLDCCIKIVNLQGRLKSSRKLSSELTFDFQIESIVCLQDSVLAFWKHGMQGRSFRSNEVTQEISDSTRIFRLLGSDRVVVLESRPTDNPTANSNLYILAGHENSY

Compound | observed | action | method | concentration | quantity | value
COc1ccc2oc(-c3ccc4nc(N)oc4c3)c/c(=N\c3ccccc3NC(=O)CCN)c2c1 | binding |  |  | 1 µM | remaining binding | 113%
CCCCC(=O)Nc1ccc(-c2ccc3ncn(CCC)c(=O)c3c2)cn1 | binding |  | competition with immobilised ligand | 0.5 µM | remaining binding | 81%
CO[C@@H]1[C@H](N(C)C(=O)c2ccccc2)C[C@H]2O[C@]1(C)n1c3ccccc3c3c4c(c5c6ccccc6n2c5c31)C(=O)NC4 | enzyme activity | inhibitor |  | 1 µM | inhibition | 77%
C1=C/COCc2cc(ccc2OCCN2CCCC2)Nc2nccc(n2)-c2cccc(c2)COC/1 | cell-free assay |  |  | 0.1 µM | remaining signal | 80%
Cc1ccc(NC(=O)c2ccnc(C(F)(F)F)c2)cc1-c1cc(OCCO)nc(N2CCOCC2)c1 | binding |  | competition with immobilised ligand | 1 µM | remaining binding | 100%
C=CC(=O)N1CCC([C@@H]2CCNc3c(C(N)=O)c(-c4ccc(Oc5ccccc5)cc4)nn32)CC1 | enzyme activity | inhibitor |  | 1 µM | inhibition | 14%
C[C@H]1CC[C@H](n2c3cnccc3c3cnc(Nc4ccc5c(n4)CCN(C(=O)CO)C5)nc32)CC1 | binding |  | competition with immobilised ligand | 1 µM | remaining binding | 100%
C#Cc1cc(-c2cc(Nc3nc(N[C@@H](C)c4ccc(F)cn4)ncc3Cl)n[nH]2)ccc1C=O | enzyme activity | inhibitor |  | 0.2 µM | inhibition | 45.4%
